{"source": "ChEMBL document CHEMBL4732237", "about": "“Discovery of 4-alkoxy-2-aryl-6,7-dimethoxyquinolines as a new class of topoisomerase I inhibitors endowed with potent in vitro anticancer activity” (2021)", "key": {"BT-549": {"test_system": "BT-549", "test": "Growth inhibition of human BT-549 cells incubated for 48 hrs by sulforhodamine B assay", "type": "functional", "procedure,_shortened": "(§1)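 NCI five-dose screen covering 0.01–100 µM, prepared as 10-fold or ½-log dilutions from DMSO stock. Cells in RPMI 1640 with 5% FBS were exposed for 48 h at 37 °C after 24 h preincubation. Adherent cells were fixed with TCA (final 10%) and suspension cells were settled before fixing. Stain was SRB, read at 515 nm. GI50 = 50% reduction in net protein increase versus control, with Tz taken at drug addition.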"}, "HCC 2998": {"test_system": "HCC 2998", "test": "Growth inhibition of human HCC 2998 cells incubated for 48 hrs by sulforhodamine B assay", "type": "functional", "procedure,_shortened": "as §1"}, "PC-3": {"test_system": "PC-3", "test": "Growth inhibition of human PC-3 cells incubated for 48 hrs by sulforhodamine B assay", "type": "functional", "procedure,_shortened": "(§2)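 NCI five-dose screen (0.01–100 µM; five concentrations plus control). Cells grown in RPMI 1640/5% FBS/2 mM L-glutamine and preincubated 24 h, with time-zero plates TCA-fixed. Drug exposure 48 h at 37 °C, followed by SRB protein staining and reading at 515 nm. GI50 is the concentration at [(Ti-Tz)/(C-Tz)]×100 = 50.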"}, "TK-10": {"test_system": "TK-10", "test": "Growth inhibition of human TK-10 cells incubated for 48 hrs by sulforhodamine B assay", "type": "functional", "procedure,_shortened": "(§3)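 NCI five-dose assay, with drug stocks in DMSO diluted in medium to five concentrations (10-fold or ½-log series). Cells in RPMI 1640/5% FBS were pre-incubated 24 h, and time-zero plates were TCA-fixed at drug addition. After 48 h at 37 °C, cells were TCA-fixed, SRB-stained and read at 515 nm. GI50 is from [(Ti-Tz)/(C-Tz)]×100 = 50, TGI from Ti = Tz, and LC50 from [(Ti-Tz)/Tz]×100 = -50.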"}, "SF-539": {"test_system": "SF-539", "test": "Growth inhibition of human SF-539 cells incubated for 48 hrs by sulforhodamine B assay", "type": "functional", "procedure,_shortened": "as §2"}, "UACC-257": {"test_system": "UACC-257", "test": "Growth inhibition of human UACC-257 cells incubated for 48 hrs by sulforhodamine B assay", "type": "functional", "procedure,_shortened": "as §3"}, "SF-295": {"test_system": "SF-295", "test": "Growth inhibition of human SF-295 cells incubated for 48 hrs by sulforhodamine B assay", "type": "functional", "procedure,_shortened": "as §2"}, "ACHN": {"test_system": "ACHN", "test": "Growth inhibition of human ACHN cells incubated for 48 hrs by sulforhodamine B assay", "type": "functional", "procedure,_shortened": "as §1"}, "A498": {"test_system": "A498", "test": "Growth inhibition of human A498 cells incubated for 48 hrs by sulforhodamine B assay", "type": "functional", "procedure,_shortened": "as §3"}, "NCI-H522": {"test_system": "NCI-H522", "test": "Growth inhibition of human NCI-H522 cells incubated for 48 hrs by sulforhodamine B assay", "type": "functional", "procedure,_shortened": "as §2"}, "K562": {"test_system": "K562", "test": "Growth inhibition of human K562 cells incubated for 48 hrs by sulforhodamine B assay", "type": "functional", "procedure,_shortened": "as §1"}, "OVCAR-5": {"test_system": "OVCAR-5", "test": "Growth inhibition of human OVCAR-5 cells incubated for 48 hrs by sulforhodamine B assay", "type": "functional", "procedure,_shortened": "as §2"}, "SF-268": {"test_system": "SF-268", "test": "Growth inhibition of human SF-268 cells incubated for 48 hrs by sulforhodamine B assay", "type": "functional", "procedure,_shortened": "as §2"}, "CAKI-1": {"test_system": "CAKI-1", "test": "Growth inhibition of human CAKI-1 cells incubated for 48 hrs by sulforhodamine B assay", "type": "functional", "procedure,_shortened": "as §1"}, "Hs-578T": {"test_system": "Hs-578T", "test": "Growth inhibition of human HS-578T cells incubated for 48 hrs by sulforhodamine B assay", "type": "functional", "procedure,_shortened": "as §1"}, "SW-620": {"test_system": "SW-620", "test": "Growth inhibition of human SW-620 cells incubated for 48 hrs by sulforhodamine B assay", "type": "functional", "procedure,_shortened": "as §3"}, "SK-MEL-2": {"test_system": "SK-MEL-2", "test": "Growth inhibition of human SK-MEL-2 cells incubated for 48 hrs by sulforhodamine B assay", "type": "functional", "procedure,_shortened": "as §2"}, "MDA-MB-435": {"test_system": "MDA-MB-435", "test": "Growth inhibition of human MDA-MB-435 cells incubated for 48 hrs by sulforhodamine B assay", "type": "functional", "procedure,_shortened": "as §1"}, "[1]": {"target": "T1, DNA topoisomerase 1 (Homo sapiens) (UniProt P11387)", "T1 sequence (whole entry)": "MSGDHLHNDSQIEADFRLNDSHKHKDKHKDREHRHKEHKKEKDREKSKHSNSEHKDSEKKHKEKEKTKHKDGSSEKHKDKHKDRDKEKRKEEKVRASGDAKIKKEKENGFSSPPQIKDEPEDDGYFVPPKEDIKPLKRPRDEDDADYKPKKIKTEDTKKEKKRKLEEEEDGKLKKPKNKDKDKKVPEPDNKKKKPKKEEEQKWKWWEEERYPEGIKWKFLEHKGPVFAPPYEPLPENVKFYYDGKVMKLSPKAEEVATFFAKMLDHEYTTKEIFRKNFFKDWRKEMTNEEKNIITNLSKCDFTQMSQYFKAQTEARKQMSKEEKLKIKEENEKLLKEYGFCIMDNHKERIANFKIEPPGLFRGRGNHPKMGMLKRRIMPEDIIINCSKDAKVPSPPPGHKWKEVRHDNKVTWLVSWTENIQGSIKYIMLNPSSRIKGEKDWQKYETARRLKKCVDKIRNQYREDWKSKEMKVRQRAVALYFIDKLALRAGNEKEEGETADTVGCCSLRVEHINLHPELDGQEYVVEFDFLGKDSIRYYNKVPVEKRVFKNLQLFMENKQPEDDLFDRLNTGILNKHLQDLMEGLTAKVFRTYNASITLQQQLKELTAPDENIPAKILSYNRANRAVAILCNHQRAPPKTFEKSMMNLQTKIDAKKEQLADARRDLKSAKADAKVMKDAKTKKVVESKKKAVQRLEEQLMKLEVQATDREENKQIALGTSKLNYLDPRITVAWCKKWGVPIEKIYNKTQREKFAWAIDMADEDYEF", "test": "Inhibition of recombinant human TOPO1 assessed as TOP1-DNA cleavage complexes at 1 uM using 3'-[32-P]-117 labeled bp DNA as substrate incubated for 30 mins by SDS-PAGE analysis relative to control"}, "MOLT-4": {"test_system": "MOLT-4", "test": "Growth inhibition of human MOLT-4 cells incubated for 48 hrs by sulforhodamine B assay", "type": "functional", "procedure,_shortened": "as §2"}, "SNB-19": {"test_system": "SNB-19", "test": "Growth inhibition of human SNB-19 cells incubated for 48 hrs by sulforhodamine B assay", "type": "functional", "procedure,_shortened": "as §2"}, "KM12": {"test_system": "KM12", "test": "Growth inhibition of human KM12 cells incubated for 48 hrs by sulforhodamine B assay", "type": "functional", "procedure,_shortened": "as §1"}, "DU-145": {"test_system": "DU-145", "test": "Growth inhibition of human DU-145 cells incubated for 48 hrs by sulforhodamine B assay", "type": "functional", "procedure,_shortened": "as §1"}, "NCI-H226": {"test_system": "NCI-H226", "test": "Growth inhibition of human NCI-H226 cells incubated for 48 hrs by sulforhodamine B assay", "type": "functional", "procedure,_shortened": "as §2"}, "RXF 393": {"test_system": "RXF 393", "test": "Growth inhibition of human RXF 393 cells incubated for 48 hrs by sulforhodamine B assay", "type": "functional", "procedure,_shortened": "as §2"}, "UO-31": {"test_system": "UO-31", "test": "Growth inhibition of human UO-31 cells incubated for 48 hrs by sulforhodamine B assay", "type": "functional", "procedure,_shortened": "as §3"}, "M14": {"test_system": "M14", "test": "Growth inhibition of human M14 cells incubated for 48 hrs by sulforhodamine B assay", "type": "functional", "procedure,_shortened": "as §1"}, "CCRF-CEM": {"test_system": "CCRF-CEM", "test": "Growth inhibition of human CCRF-CEM cells incubated for 48 hrs by sulforhodamine B assay", "type": "functional", "procedure,_shortened": "as §1"}, "OVCAR-3": {"test_system": "OVCAR-3", "test": "Growth inhibition of human OVCAR-3 cells incubated for 48 hrs by sulforhodamine B assay", "type": "functional", "procedure,_shortened": "as §2"}, "HOP-92": {"test_system": "HOP-92", "test": "Growth inhibition of human HOP-92 cells incubated for 48 hrs by sulforhodamine B assay", "type": "functional", "procedure,_shortened": "as §1"}}, "data": [{"compound": "COc1cc2nc(-c3ccc(C(F)(F)F)cc3)cc(OCCCN3CCCCC3)c2cc1OC", "values": [{"measurement": "GI50", "setting": "BT-549", "result": 1.48, "unit": "µM"}, {"measurement": "GI50", "setting": "HCC 2998", "result": 1.28, "unit": "µM"}, {"measurement": "GI50", "setting": "PC-3", "result": 1.34, "unit": "µM"}, {"measurement": "GI50", "setting": "TK-10", "result": 7.8, "unit": "µM"}, {"measurement": "GI50", "setting": "SF-539", "result": 2.08, "unit": "µM"}, {"measurement": "GI50", "setting": "UACC-257", "result": 1.7, "unit": "µM"}, {"measurement": "GI50", "setting": "SF-295", "result": 0.53, "unit": "µM"}, {"measurement": "GI50", "setting": "ACHN", "result": 1.2, "unit": "µM"}, {"measurement": "GI50", "setting": "A498", "result": 1.85, "unit": "µM"}, {"measurement": "GI50", "setting": "NCI-H522", "result": 2.44, "unit": "µM"}, {"measurement": "GI50", "setting": "K562", "result": 0.578, "unit": "µM"}, {"measurement": "GI50", "setting": "OVCAR-5", "result": 0.71, "unit": "µM"}, {"measurement": "GI50", "setting": "SF-268", "result": 3.76, "unit": "µM"}, {"measurement": "GI50", "setting": "CAKI-1", "result": 0.272, "unit": "µM"}, {"measurement": "GI50", "setting": "Hs-578T", "result": 2.15, "unit": "µM"}, {"measurement": "GI50", "setting": "SW-620", "result": 2.91, "unit": "µM"}, {"measurement": "GI50", "setting": "SK-MEL-2", "result": 2.64, "unit": "µM"}, {"measurement": "GI50", "setting": "MDA-MB-435", "result": 1.23, "unit": "µM"}, {"measurement": "inhibition", "setting": "[1]", "result": 20, "unit": "%"}, {"measurement": "GI50", "setting": "MOLT-4", "result": 1.7, "unit": "µM"}, {"measurement": "GI50", "setting": "SNB-19", "result": 2.82, "unit": "µM"}, {"measurement": "GI50", "setting": "KM12", "result": 2.92, "unit": "µM"}, {"measurement": "GI50", "setting": "DU-145", "result": 1.84, "unit": "µM"}, {"measurement": "GI50", "setting": "NCI-H226", "result": 0.37, "unit": "µM"}, {"measurement": "GI50", "setting": "RXF 393", "result": 1.09, "unit": "µM"}, {"measurement": "GI50", "setting": "UO-31", "result": 2, "unit": "µM"}, {"measurement": "GI50", "setting": "M14", "result": 0.327, "unit": "µM"}, {"measurement": "GI50", "setting": "CCRF-CEM", "result": 1.83, "unit": "µM"}, {"measurement": "GI50", "setting": "OVCAR-3", "result": 2.44, "unit": "µM"}, {"measurement": "GI50", "setting": "HOP-92", "result": 0.678, "unit": "µM"}]}]}
